Mdm2 ligase inh: Mdm2 E3 ligase (human) inhibition; Q00987; cell-based MDM2 ubiquitination luciferase reporter, 2 h; 0 = plate control, 100 = twice control, blank-subtracted; signal enhancement, % at 5 µM; 210,000 compounds, 0.11% hits; AID 1230;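 active = signal enhancement of 30% or more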;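 note: luminescence tracks abundance of the self-degrading MDM2-luciferase fusion protein; higher signal means inhibition of MDM2 E3 ligase activity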
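Test system: stable mammalian line carrying autodegrading MDM2–luciferase fusion reporter; quantity: 2000 cells in each well; times: 4 h cell settling then 2 h compound exposure, 37 °C; detection: luminescence with SteadyLite reagent, 15 min at room temperature; evaluation: percent signal gain over controls, blank-subtracted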
zVAD death inh: blocks zVAD induced death of L929 cells; L929 zVAD necroptosis rescue, ATP luminescence, 24 h; with zVAD 60 µM; viability rescue, % at 10 µM; 220,000 compounds, 0.38% hits; AID 1377;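 active = activation, scaled between plate controls, above about 75%, limit read from the data; inactive = activation under that limit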;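 note: 0% = zVAD with DMSO and 100% = DMSO alone without zVAD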
TNF death inh: TNF-alpha cell death inhibition in Jurkat FADD-/- cells; Jurkat FADD-/- TNF necroptosis rescue, ATP luminescence, 24 h; 0 = TNF only, 100 = no-TNF cells; activation (protection from cell death), % at 10 µM; 220,000 compounds, 0.068% hits;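 active = activation, meaning protection from cell death, of at least 50% relative to plate controls; inactive = activation below 50%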;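 note: necroptosis triggered by 40 ng/mL TNF-alpha added together with compound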
Wee1 degr inh: inhibitors of human Wee1 degradation; P30291; HeLa Luc-Wee1K328M stability, luciferase luminescence; 100% = proteasome inhibitor MG132 effect; reporter increase, % at 5 µM; 220,000 compounds, 1.2% hits; AID 1321;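 active = activation above the mean of all tested compounds plus 3 SD, set per screening run, cut at about 8.8% in these data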;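 note: cells exposed to compound for 20 h before luminescence read; 0% = DMSO alone and 100% = MG132 at 30 µM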
Pf gamet viab: inhibitors of late stage P. falciparum gametocyte viability; P. falciparum stage V gametocytes, ATP luminescence, 24 h; inhibition, % at 10.9 µM; 150,000 compounds, 0.065% hits; AID 743093;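 active = inhibition above the mean plus 3 SD of compounds within the control limits, set per campaign, cut at about 38% in these data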;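 note: 0% = DMSO wells and 100% = medium only without gametocytes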
* = called active by the depositor; . = not tested or not shown. Hits are enriched below; roughly 1.6% of the tested compounds scored in any of these assays.

SMILES	Mdm2 ligase inh	zVAD death inh	TNF death inh	Wee1 degr inh	Pf gamet viab
Cn1cc(/C=C2/SC(=O)N(c3ccccc3)C2=O)c2ccccc21	-6	0	1	8	-1
O=C(Nc1ccccn1)c1cc2cc([N+](=O)[O-])ccc2s1	-33	-2	-2	9.4*	9
OCCCNC(=S)Nc1ccc(Br)cc1Cl	-8	0	-1	8.9*	0
O=C(/C=C/c1ccccn1)c1cc(Cl)cc(Cl)c1O	-6	2	-10	-4	14
Cc1ccc(NC(=O)CSc2nnc(Cc3ccccc3)o2)cc1	-9	1	0	11*	-18
O=C(O)CCc1ccc(-c2ccc(Br)cc2)n1CC(=O)O	34*	0	-2	4	-6
N#Cc1ccsc1NC(=O)CN1CCN(S(=O)(=O)c2ccccc2C(F)(F)F)CC1	-9	2	3	1	0
Cc1ccc(-c2c3c(=O)n(C)c(=O)n(C)c3cn2Cc2cccnc2)cc1	2	0	-1	24*	.
O=C(Nc1ccc2c(c1)OCO2)c1cc(C2CC2)on1	-17	-1	1	2	.
NC(=O)c1ccsc1NC(=O)c1coc2ccccc2c1=O	-21	0	-2	10*	4
C=CCN(c1cccc(C(F)(F)F)c1)S(=O)(=O)c1cccc(C(=O)OCC(=O)NCCC)c1	116*	0	2	2	.
COC(=O)c1ccc(-c2nc(-c3cccs3)no2)cc1	-80	0	-1	1	.
Cc1cc(C)n(/N=C/c2cccs2)c(=O)c1C#N	4	1	0	11*	.
CC1(C)C2CCC1(C)C(NC1=NCCC1)C2 (centres undefined)	-12	0	1	1	.
Cc1ccc2ccc(C(Nc3cccc(C(F)(F)F)c3)c3cccnc3)c(O)c2n1 (centres undefined)	1	0	2	-3	39*
Nc1nonc1NC(=O)CSc1ncccc1C(=O)O	6	0	-1	14*	1
COc1ccc(Nc2cc(C(=O)NCc3ccco3)c3ccccc3n2)cc1	-20	1	2	11*	.
O=C1C(Cl)=C(N2CCCCC2)C(=O)C(Cl)=C1c1cnc(N2CCCCC2)s1	72*	52	-20	0	.
CCn1c2ccccc2c2cc(N=C3SC(CC(=O)Nc4ccccc4OC)C(=O)N3C)ccc21 (centres undefined)	-20	0	-5	0	.
O=C(COc1ccccc1)Nc1ncccn1	35*	1	0	0	.
COC(C(=O)NC1CC1)c1ccccc1 (centres undefined)	-11	1	31	1	.
O=C(Oc1ccc(=O)n(-c2ccccc2)n1)c1ccc(Cl)cc1	0	0	-1	2	1
CCOc1ccc(-c2cc(C(=O)N3CCN(c4ccccn4)CC3)c3ccccc3n2)cc1	-48	1	-8	2	.
Cc1csc(Nc2ccccc2)[n+]1-c1ccccc1	-4	1	56*	4	7
O=C(COC(=O)c1cccc(O)c1)Nc1ccc(OC(F)F)cc1	-3	1	0	-2	-21
SMILES	Mdm2 ligase inh	zVAD death inh	TNF death inh	Wee1 degr inh	Pf gamet viab
O=C(O)CSc1nc2sc3c(c2c(=O)n1-c1ccccc1)CCC3	-6	0	3	5	4
COc1ccc2cc(CCNC(=O)c3cccs3)c(=O)[nH]c2c1	.	3	-2	9.5*	.
CC(NC(=S)Nc1ccccc1Cl)C(c1ccccc1)N1CCOCC1 (centres undefined)	-14	.	3	9.2*	-2
CCN1/C(=c2/s/c(=C3/C(=O)N(c4ccccc4)N=C3C)n(CC)c2=O)C=Cc2ccccc21	.	.	.	.	4
Cc1ccccc1C(=O)NNC(=S)NC(=O)COc1ccccc1	-17	-1	-4	-3	.
O=C(Nc1ccncc1)c1ccc(Cl)c(Cl)c1	.	.	.	.	-13
Cc1ccc(Nc2nc3ccccc3c(=O)s2)cc1C	-2	0	0	10*	2

Screening results as filed in PubChem.
